Data from ChEMBL document CHEMBL1811765, “Synthesis, biological evaluation, and molecular modeling of cinnamic acyl sulfonamide derivatives as novel antitubulin agents” (Bioorg Med Chem, 2011).
In brackets after ≈: the same amount, converted by molar mass.

What was measured:
[1] = tested on: B16-F10; test: Antiproliferative activity against mouse B16F10 cells after 48 hrs by MTT based ELISA assay; format: functional, cell-based; conditions: B16-F10, 48 h
In short: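 B16-F10 cells grown to log phase in RPMI 1640 with 10% FBS, seeded at 2 × 10⁴ cells/mL and incubated 24 h at 37 °C, 5% CO₂ before treatment. Read-out was absorbance at 570 nm after an overnight incubation at 37 °C. Three replicate wells per concentration, each assay run at least three times. IC50 reported.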

[2] = Inhibition of bovine brain tubulin polymerization after 20 mins by turbidimetric analysis; set-up: species or system Bos taurus
In short: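 Tubulin at 10 µM in glutamate buffer was preincubated with varying compound concentrations at 30 °C, then cooled to 0 °C. GTP was added, the mix moved to 0 °C cuvettes and warmed to 30 °C, and assembly was followed turbidimetrically.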

[3] = tested on: B16-F10; test: Cell cycle arrest in mouse B16F10 cells assessed as accumulation at G0/G1 phase at 1 ug/ml after 24 hrs by flow cytometry analysis (reference value: 48.57%); format: functional
[4] = tested on: B16-F10; test: Cell cycle arrest in mouse B16F10 cells assessed as accumulation at S phase at 1 ug/ml after 24 hrs by flow cytometry analysis (reference value: 9.40%); format: functional
[5] = tested on: B16-F10; test: Cell cycle arrest in mouse B16F10 cells assessed as accumulation at G2/M phase at 1 ug/ml after 24 hrs by flow cytometry analysis (reference value: 17.03%); format: functional
[6] = tested on: B16-F10; test: Cell cycle arrest in mouse B16F10 cells assessed as accumulation at G0/G1 phase at 5 ug/ml after 24 hrs by flow cytometry analysis (reference value: 48.57%); format: functional
[7] = tested on: B16-F10; test: Cell cycle arrest in mouse B16F10 cells assessed as accumulation at S phase at 5 ug/ml after 24 hrs by flow cytometry analysis (reference value: 9.40%); format: functional
[8] = tested on: B16-F10; test: Cell cycle arrest in mouse B16F10 cells assessed as accumulation at G2/M phase at 5 ug/ml after 24 hrs by flow cytometry analysis (reference value: 17.03%); format: functional

SMILES | IC50 [1] [µg/mL] | IC50 [2] [µg/mL] | other results
O=C(/C=C/c1ccc(Br)cc1)NS(=O)(=O)c1ccccc1 | 3.9 (≈ 10.6 µM) | 74 (≈ 202 µM) | 
O=C(/C=C/c1ccc(F)cc1)NS(=O)(=O)c1ccc(F)cc1 | 0.8 (≈ 2.47 µM) | 2.4 (≈ 7.42 µM) | Activity [3]: 26.7%; Activity [4]: 9.08%; Activity [5]: 30.21%; Activity [6]: 5.65%; Activity [7]: 4.22%; Activity [8]: 49%
O=C(/C=C/c1ccccc1)NS(=O)(=O)c1ccc(Cl)cc1 | 2.2 (≈ 6.84 µM) | 14.8 (≈ 46 µM) | 
O=C(/C=C/c1ccccc1)NS(=O)(=O)c1ccccc1 | 3.5 (≈ 12.2 µM) | 37 (≈ 129 µM) | 
O=C(/C=C/c1ccc([N+](=O)[O-])cc1)NS(=O)(=O)c1ccc(F)cc1 | 2.2 (≈ 6.28 µM) | 6.3 (≈ 18 µM) | 
Cc1ccc(S(=O)(=O)NC(=O)/C=C/c2ccccc2[N+](=O)[O-])cc1 | 10.3 (≈ 29.7 µM) | 102 (≈ 294 µM) | 
O=C(/C=C/c1ccc(F)cc1)NS(=O)(=O)c1ccccc1 | 2.1 (≈ 6.88 µM) | 4.5 (≈ 14.7 µM) | 
O=C(/C=C/c1ccccc1[N+](=O)[O-])NS(=O)(=O)c1ccc(Br)cc1 | 12.6 (≈ 30.6 µM) | 134 (≈ 326 µM) | 
O=C(/C=C/c1ccccc1)NS(=O)(=O)c1ccc(Br)cc1 | 3.9 (≈ 10.6 µM) | 63 (≈ 172 µM) | 
O=C(/C=C/c1ccccc1[N+](=O)[O-])NS(=O)(=O)c1ccc(F)cc1 | 6 (≈ 17.1 µM) | 69 (≈ 197 µM) | 
COc1ccc(/C=C/C(=O)NS(=O)(=O)c2ccc(C)cc2)cc1 | 12.2 (≈ 36.8 µM) | 146 (≈ 441 µM) | 
Cc1ccc(S(=O)(=O)NC(=O)/C=C/c2ccc([N+](=O)[O-])cc2)cc1 | 13.5 (≈ 39 µM) | 151 (≈ 436 µM) | 
O=C(/C=C/c1ccccc1[N+](=O)[O-])NS(=O)(=O)c1ccc(Cl)cc1 | 6.6 (≈ 18 µM) | 78 (≈ 213 µM) | 
Cc1ccc(S(=O)(=O)NC(=O)/C=C/c2ccc(N(C)C)cc2)cc1 | 4.3 (≈ 12.5 µM) | 37 (≈ 107 µM) | 
COc1ccc(/C=C/C(=O)NS(=O)(=O)c2ccc(F)cc2)cc1 | 5.1 (≈ 15.2 µM) | 45 (≈ 134 µM) | 
CN(C)c1ccc(/C=C/C(=O)NS(=O)(=O)c2ccccc2)cc1 | 2.3 (≈ 6.96 µM) | 26 (≈ 78.7 µM) | 
O=C(/C=C/c1ccccc1[N+](=O)[O-])NS(=O)(=O)c1ccccc1 | 6 (≈ 18.1 µM) | 74 (≈ 223 µM) | 
O=C(/C=C/c1ccccc1)NS(=O)(=O)c1ccc(F)cc1 | 2.1 (≈ 6.88 µM) | 4.5 (≈ 14.7 µM) | 
O=C(/C=C/c1ccc([N+](=O)[O-])cc1)NS(=O)(=O)c1ccccc1 | 4.8 (≈ 14.4 µM) | 50 (≈ 150 µM) | 
Cc1ccc(S(=O)(=O)NC(=O)/C=C/c2ccc(F)cc2)cc1 | 4.8 (≈ 15 µM) | 40 (≈ 125 µM) | 
CN(C)c1ccc(/C=C/C(=O)NS(=O)(=O)c2ccc(F)cc2)cc1 | 2.3 (≈ 6.6 µM) | 10 (≈ 28.7 µM) | 
COc1ccc(/C=C/C(=O)NS(=O)(=O)c2ccccc2)cc1 | 13.2 (≈ 41.6 µM) | 160 (≈ 504 µM) | 
O=C(/C=C/c1ccc(Cl)cc1)NS(=O)(=O)c1ccccc1 | 2.2 (≈ 6.84 µM) | 15.3 (≈ 47.5 µM) | 
COc1ccc(/C=C\c2cc(OC)c(OC)c(OC)c2)cc1O [COMBRETASTATIN A4] |  | 0.7 (≈ 2.21 µM) | 
Cc1ccc(S(=O)(=O)NC(=O)/C=C/c2ccccc2)cc1 | 13.8 (≈ 45.8 µM) | 152 (≈ 504 µM) | 
COc1cc2c(c(OC)c1OC)-c1ccc(OC)c(=O)cc1[C@@H](NC(C)=O)CC2 [COLCHICINE] |  |  | Activity [3]: 1.58%; Activity [4]: 1.3%; Activity [5]: 61.11%

Now from value to molecule, other results behind:

IC50 [1] [µg/mL] | IC50 [2] [µg/mL] | SMILES | other results
4.6 (≈ 13.7 µM) | 30 (≈ 89.3 µM) | Cc1ccc(S(=O)(=O)NC(=O)/C=C/c2ccc(Cl)cc2)cc1 | 
5.1 (≈ 11.5 µM) | 53 (≈ 119 µM) | O=C(/C=C/c1ccc(Br)cc1)NS(=O)(=O)c1ccc(Br)cc1 | 
2.5 (≈ 7.02 µM) | 9.3 (≈ 26.1 µM) | O=C(/C=C/c1ccc(Cl)cc1)NS(=O)(=O)c1ccc(Cl)cc1 | 
1.2 (≈ 3.12 µM) | 3.8 (≈ 9.89 µM) | O=C(/C=C/c1ccc(Br)cc1)NS(=O)(=O)c1ccc(F)cc1 | 
4.2 (≈ 10.3 µM) | 34 (≈ 83.1 µM) | CN(C)c1ccc(/C=C/C(=O)NS(=O)(=O)c2ccc(Br)cc2)cc1 | 
2.6 (≈ 7.65 µM) | 4.5 (≈ 13.2 µM) | O=C(/C=C/c1ccc(F)cc1)NS(=O)(=O)c1ccc(Cl)cc1 | 
5.3 (≈ 15.1 µM) | 52 (≈ 148 µM) | COc1ccc(/C=C/C(=O)NS(=O)(=O)c2ccc(Cl)cc2)cc1 | 
2.8 (≈ 7.67 µM) | 14 (≈ 38.4 µM) | CN(C)c1ccc(/C=C/C(=O)NS(=O)(=O)c2ccc(Cl)cc2)cc1 | 
13.7 (≈ 37.4 µM) | 134 (≈ 365 µM) | O=C(/C=C/c1ccc([N+](=O)[O-])cc1)NS(=O)(=O)c1ccc(Cl)cc1 | 
2.8 (≈ 7.29 µM) | 14.7 (≈ 38.3 µM) | O=C(/C=C/c1ccc(F)cc1)NS(=O)(=O)c1ccc(Br)cc1 | 
2.8 (≈ 6.99 µM) | 10.8 (≈ 27 µM) | O=C(/C=C/c1ccc(Cl)cc1)NS(=O)(=O)c1ccc(Br)cc1 | 
2 (≈ 5.89 µM) | 8.9 (≈ 26.2 µM) | O=C(/C=C/c1ccc(Cl)cc1)NS(=O)(=O)c1ccc(F)cc1 | 
5.8 (≈ 14.6 µM) | 53 (≈ 134 µM) | COc1ccc(/C=C/C(=O)NS(=O)(=O)c2ccc(Br)cc2)cc1 | 
13.9 (≈ 33.8 µM) | 163 (≈ 396 µM) | O=C(/C=C/c1ccc([N+](=O)[O-])cc1)NS(=O)(=O)c1ccc(Br)cc1 | 
5.2 (≈ 13 µM) | 55 (≈ 137 µM) | O=C(/C=C/c1ccc(Br)cc1)NS(=O)(=O)c1ccc(Cl)cc1 | 
12.1 (≈ 31.8 µM) | 137 (≈ 360 µM) | Cc1ccc(S(=O)(=O)NC(=O)/C=C/c2ccc(Br)cc2)cc1 | 
